# Screening data (PubChem BioAssay)
# RGS4 inh: inhibitors of human RGS4 | hit rate 0.45% among 310,000 | P49798 | B-score at 10 µM | HEK293 M3R/RGS4 inducible, Fluo-4 calcium flux; active compounds read high; triggered by carbachol at its EC20;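 active means B-score, a plate-corrected calcium signal, over three deviations above library mean, with baseline fluorescence within five deviations of library mean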;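 further: RGS4 expression induced by doxycycline in cells with stable M3 receptor; B-score is computed from the integrated fluorescence ratio over baseline after carbachol; higher B-score means a larger calcium signal and so more RGS4 inhibition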
# Target sequence (P49798 whole entry, looked up): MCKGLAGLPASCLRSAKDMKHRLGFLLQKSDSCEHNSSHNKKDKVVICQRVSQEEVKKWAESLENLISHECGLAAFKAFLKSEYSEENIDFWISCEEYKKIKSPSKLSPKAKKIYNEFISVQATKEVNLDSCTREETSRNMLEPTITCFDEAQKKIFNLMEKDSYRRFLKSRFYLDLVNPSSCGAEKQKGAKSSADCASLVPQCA
# MrgX1 allo act: human MrgX1 positive allosteric modulation, primary screen | MrgX1-HEK293, Fluo-4 calcium flux, FDSS; active compounds read high | B-score at 10 µM | Q96LB2 | hit rate 0.63% among 310,000 | AID 588675;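 active means plate-corrected calcium response at least 3 library SD above typical, normal starting fluorescence, not activating the receptor alone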;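 further: compound read alongside a low EC10 to EC30 dose of BAM8-22 agonist; peak minus trough fluorescence over baseline measured at the second addition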
# Target sequence (Q96LB2 whole entry, looked up): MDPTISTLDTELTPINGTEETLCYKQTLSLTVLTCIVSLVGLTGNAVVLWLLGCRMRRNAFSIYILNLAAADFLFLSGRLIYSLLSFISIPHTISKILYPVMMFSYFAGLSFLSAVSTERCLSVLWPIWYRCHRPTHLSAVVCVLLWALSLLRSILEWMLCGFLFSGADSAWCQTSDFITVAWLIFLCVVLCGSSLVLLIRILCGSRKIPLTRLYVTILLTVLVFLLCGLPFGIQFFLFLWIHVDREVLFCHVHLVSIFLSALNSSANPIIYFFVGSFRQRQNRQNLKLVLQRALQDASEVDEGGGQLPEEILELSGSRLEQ
# MrgX1 ag: agonists of human MrgX1 receptor; Q96LB2; MrgX1-HEK293 cells, Fluo-4 calcium fluorescence, agonist mode; active compounds read high; B-score at 10 µM; hit rate 0.44% among 310,000; AID 588627;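 active means calcium response B-score plate-corrected fluorescence ratio at least 3 library SD, with starting fluorescence B-score inside 5 SD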
#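 Assay system: stable human MrgX1 HEK293 cell line. Quantity: 15,000 cells per well. Schedule: cells plated overnight, dye loaded 0.5 h 37 °C, 0.5 h room temperature. Detection: Fluo-4 NW calcium-flux fluorescence, kinetic read. Read-out basis: peak-minus-minimum fluorescence over baseline, converted to B scores. Control set: positive and negative control wells on each plate.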
# MrgX1 antagonist: blocks BAM8-22 activation of human MrgX1 receptor | Q96LB2 | MRGX1-HEK293 calcium flux, Fluo-4, BAM8-22 antagonism; active compounds read low | B-score at 10 µM | hit rate 1.3% among 310,000;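 active means calcium-response B-score plate-corrected more than 3 library SD below zero, starting fluorescence within 5 deviations, no agonist response on first addition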;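 further: peak minus trough fluorescence over baseline after final BAM8-22 challenge near maximal dose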
# RGS4 act: RGS4 potentiation or activation; HEK293 M3R/inducible RGS4, carbachol calcium flux Fluo4; active compounds read low; B-score at 10 µM; hit rate 0.92% among 310,000;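 active means B-score of the integrated calcium signal more than 4 SD below the library mean, with starting fluorescence not abnormally high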;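 further: negative B-score means reduced calcium response which marks RGS4 activation or potentiation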
#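 Also added: carbachol at ECmax as muscarinic agonist stimulus; Assay system: HEK293 cells with stable M3R and inducible RGS4; Timing: overnight RGS4 induction, 30 min dye load 37 °C, 20 min compound RT; Measured by: Fluo4-AM (2 µM) calcium-flux fluorescence, kinetic read.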
# MrgX1 antag conf: reconfirmed antagonist of human MrgX1 receptor signaling; shares compounds with MrgX1 antagonist; MrgX1-HEK293, BAM8-22 calcium flux, Fluo-4; active compounds read low; remaining BAM8-22 calcium response % of control (active compounds read low), % at 10 µM; hit rate 19% among 2,300; AID 602420;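 active means remaining agonist calcium response no higher than 100% minus 3 SD of agonist-only control wells, with starting fluorescence near control levels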;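 further: agonist BAM8-22 given at a near maximal EC90 to ECmax level; peak minus minimum fluorescence divided by baseline after agonist addition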
# HEK293 Ca flux: MrgX1 antagonist counter-screen hit in parental HEK293 cells; shares compounds with MrgX1 antagonist; Fluo-4 calcium fluorescence, FDSS; fluorescence ratio F(max-min)/F0 at 10 µM; hit rate 2% among 4,000; AID 624111;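 active means duplicate-averaged calcium fluorescence ratio at least three times the standard deviation of buffer wells, a nonspecific response in parental cells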
# HEK293 Ca counter: MrgX1 allosteric activator counter-screen hit in parental HEK293 cells; hit rate 0.4% among 4,000; fluorescence ratio F(max-min)/F0 at 10 µM; AID 624114; parental HEK293 calcium flux, Fluo-4 fluorescence ratio; active compounds read high; shares compounds with MrgX1 antagonist;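 active means calcium fluorescence ratio, averaged over duplicates, at least 3 SD of the buffer-well ratio, meaning a nonspecific response in receptor-free cells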;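 further: untransfected parental HEK293 lacking MrgX1 used as counterscreen for MrgX1 allosteric activators; fluorescence change taken during the second addition on a kinetic imager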
# HEK293 Ca cntr2: activity in parental HEK293 cells lacking MrgX1 receptor | shares compounds with MrgX1 antagonist | Fluo-4 calcium fluorescence (FDSS); active compounds read high | fluorescence ratio F(max-min)/F0 at 10 µM | hit rate 8.7% among 4,000 | AID 624115;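 active means calcium fluorescence ratio at least three times the spread of buffer wells, meaning a non-specific response in parental cells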
# Numbers stand for hits; n = inactive; x = no result shown. A selection: hits, their analogues and other compounds. The true share with any hit is near 3.5%.
SMILES,RGS4 inh,MrgX1 allo act,MrgX1 ag,MrgX1 antagonist,RGS4 act,MrgX1 antag conf,HEK293 Ca flux,HEK293 Ca counter,HEK293 Ca cntr2
CC(Cc1cccnc1)NC(=O)c1ccccc1OC1CCN(S(C)(=O)=O)CC1 (configuration not stated),n,n,n,n,n,x,x,x,x
O=C(O)c1ccc2c(c1)SC1=NS(=O)(=O)CCN12,n,n,n,-14.3,n,n,n,n,n
COc1ccc(N2C(=S)NC(C)(C)CC2(C)c2ccc(OC(C)=O)cc2OC(C)=O)cc1 (configuration not stated),n,n,n,-4.56,n,n,n,n,n
CC(=O)Nc1ccc(C(=O)N/C(=C\c2ccccc2)C(=O)Nc2cccc(C(=O)O)c2)cc1,n,n,n,n,n,x,x,x,x
CCOC(=O)c1ccc(NC(=O)/C=C/c2cccs2)cc1,n,n,n,n,n,x,x,x,x
COc1ccccc1NS(=O)(=O)c1ccc(-c2cnc(C3CC3)o2)cc1,n,n,n,-5.2,n,n,n,n,n
COc1cc(C(C)=O)ccc1OCc1cc(C(=O)N2CCSCC2)no1,n,n,n,n,n,x,x,x,x
O=C(CSc1nnc(NC(=O)C2CC(=O)N(c3ccc(F)cc3)C2)s1)NC1CCCC1 (configuration not stated),n,n,n,-4.9,n,n,n,n,n
Cc1cc(C)cc(-c2nnc(SCC(=O)N3CCN(C(=O)c4ccco4)CC3)o2)c1,n,n,n,-6.3,n,n,n,n,n
O=C(O)c1c(NC(=O)N2CCOCC2)sc2c1CCCC2,n,n,n,n,n,x,x,x,x
O=[N+]([O-])c1ccc(NC2CCCC2)cc1,n,n,n,n,n,x,x,x,x
COc1cccc(-c2nc(CS(=O)(=O)CC(=O)N3CCc4ccccc43)c(C)o2)c1,n,n,n,-4.9,n,n,n,n,n
CCN(CC)c1ccc(N=Cc2ccc(N(CC)CC)cc2O)cc1,n,n,n,-8.2,n,n,0.24,n,46
c1ccc(CNCc2ccco2)cc1,n,n,n,n,n,x,x,x,x
CCc1ccc(OC(C)C(=O)Nc2ccc(S(=O)(=O)Nc3nccs3)cc2)cc1 (configuration not stated),n,n,n,-6.5,n,74%,n,n,46
CC1CCc2[nH]c3ccc(C(=O)N4CCCC(C(F)(F)F)C4)cc3c2C1 (configuration not stated),n,n,n,-4.6,n,n,n,n,n
O=C(O)C(Cc1c[nH]c2ccccc12)N1C(=O)c2ccccc2C1=O (configuration not stated),n,n,n,n,n,x,x,x,x
CC12CCC(C(=O)Nc3ccccc3)(C/C1=N\O)C2(C)C (configuration not stated),n,n,n,n,n,x,x,x,x
CCOC(=O)C1(Cc2ccccc2)CCCN(CCO)C1 (configuration not stated),n,n,n,-5,n,n,n,n,n
Cc1ccc(C(=O)NCC2CCCN2S(=O)(=O)c2cccs2)cc1C (configuration not stated),n,n,n,n,n,x,x,x,x
COc1ccccc1/C=C/c1onc(C)c1S(=O)(=O)N1CCC(C(=O)NC(C)C)CC1,n,n,n,-5.48,n,n,n,n,n
COC(C(=O)NC(C(C)C)C(C)C)c1ccccc1 (configuration not stated),n,n,n,-5.94,n,n,n,n,n
O=C1CN(C(=O)COc2c(F)c(F)cc(F)c2F)c2ccccc2N1,n,n,n,n,n,x,x,x,x
Cc1nnc2ccc(-c3cccc(NS(=O)(=O)c4ccccc4Cl)c3)nn12,n,n,n,n,n,x,x,x,x
O=S(=O)(c1ccccc1)N1CCN(CCO)CC1,n,n,n,n,n,x,x,x,x
SMILES,RGS4 inh,MrgX1 allo act,MrgX1 ag,MrgX1 antagonist,RGS4 act,MrgX1 antag conf,HEK293 Ca flux,HEK293 Ca counter,HEK293 Ca cntr2
C#Cc1ccc([C@@H]2C=C(C(=O)O)O[C@H](OCc3ccc(CO)cc3)C2)cc1,n,n,n,n,n,x,x,x,x
CCCSCC(=O)Nc1ncc2c(n1)-c1ccccc1CC2,n,n,n,-4.7,n,75%,n,n,n
O=[N+]([O-])c1cccc(-c2n[nH]c(=S)n2Cc2ccccc2)c1,n,n,n,-17,n,n,n,n,n
Cc1ccc(C(=O)N/C(=C/c2ccc(Cl)cc2)C(=O)N2CCOCC2)cc1,n,n,n,n,n,x,x,x,x
O=C(Nc1nc(-c2ccccc2)cs1)c1ccc2c(=O)n3c(nc2c1)CCCCC3,n,n,n,-12,n,9.6%,n,n,n
Cc1noc(NS(=O)(=O)c2ccc(NC(=O)C(CC(C)C)N3C(=O)c4ccccc4C3=O)cc2)c1C (configuration not stated),n,n,n,n,n,x,x,x,x
CCc1cc2c(=O)[nH]c(-c3ccncc3)nc2s1,n,n,n,-6.6,n,n,n,n,n
C=CCNC(=O)COC(=O)c1ccc(C)c(NC(=O)c2ccco2)c1,n,n,n,-7.6,n,n,n,n,n
COCCn1c(C)cc(C2=NNC(=Nc3ccccc3)SC2)c1C,n,n,n,n,n,x,x,x,x
CC(=O)NC1C(=O)N(CCN2CCOCC2)c2ccc(Br)cc21 (configuration not stated),n,n,n,-9.3,n,n,n,n,47
CCOc1ccc2[nH]cc(C(=O)NCc3ccccc3)c(=O)c2c1,n,n,n,n,n,x,x,x,x
CCOC(=O)c1c(NC(=O)c2c(Br)cnn2CC)sc(C)c1C,n,n,n,-7.1,n,n,n,n,n
O=[N+]([O-])c1ccc(Nc2nc(N/N=C/c3cccc(F)c3)nc(N3CCCC3)n2)cc1,n,n,n,n,n,x,x,x,x
COCCN1Cc2cccc(C(=O)Nc3ccc(C)cc3)c2C1=O,n,n,n,-7.6,n,81.0%,n,n,n
C[C@@]12CCC=C[C@H]1[C@H](c1ccc(C(F)(F)F)cc1)N(Cc1ccccc1)C2=O,n,n,n,n,n,x,x,x,x
N#CC1=C(SCC(=O)NCc2ccccc2)NC(=O)CC1c1ccco1 (configuration not stated),n,n,n,n,n,x,x,x,x
Cc1c(C(=O)NNS(=O)(=O)c2ccccc2Cl)sc(=S)n1C,n,n,n,n,n,x,x,x,x
Cc1ccc(-c2nc3cnccn3c2Nc2ccc3c(c2)OCO3)o1,n,n,n,n,n,x,x,x,x
